Source: PubChem BioAssay
PAFAH2 FP inh: inhibitors of human PAFAH2 | Q99487 | recombinant PAFAH2, FP-rhodamine activity probe, fluorescence polarization | inhibition, % at 3.39 µM | hit rate 0.99% among 340,000 | AID 492956;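 active = inhibition above the mean over all tested compounds plus 3 SD, cut at about 30% in these data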;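 note: inhibitors block probe labeling of enzyme so polarization drops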
IMP-1 inh: inhibitors of Pseudomonas aeruginosa IMP-1 metallo-beta-lactamase; purified IMP-1, nitrocefin hydrolysis, epi-absorbance fluorescence; inhibition, % at 5.6 µM; hit rate 0.45% among 290,000; AID 1556;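 active = inhibition above the mean plus 3 SD of all compounds in the same screening run, cut at about 4.5% in these data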
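Test system: recombinant IMP-1 enzyme, purified / Medium: HEPES buffer pH 7.1 with ZnSO4 and Brij 35 / Doses: single dose, 5.6 µM / Times: 25 °C, 15 min preincubation, 25 min reaction / Detection: Epi-absorbance via hydrolysed-nitrocefin quenching of white-plate fluorescence, 480/530 nm, EDTA stop / Evaluation: percent inhibition from optical density relative to buffer-blank wells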
pPAFAH inh: pPAFAH (human) enzyme inhibition; recombinant pPAFAH, FP-rhodamine probe fluorescence polarization; inhibition, % at 3.39 µM; hit rate 1.5% among 330,000;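 active = inhibition above the mean inhibition across the screen plus 3 SD, cut at about 25% in these data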;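 note: inhibitors block binding of the rhodamine activity-based probe so polarization drops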
PAFAH1B3 FP inh: inhibitors of human PAFAH1B3; AID 492972; Q15102; hit rate 0.28% among 340,000; recombinant PAFAH1B3, FP-rhodamine probe, fluorescence polarization; inhibition, % at 3.39 µM;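 active = inhibition above the screen-wide average of all tested compounds plus 3 SD, cut at about 25% in these data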
Target sequence (Q15102 whole entry, looked up): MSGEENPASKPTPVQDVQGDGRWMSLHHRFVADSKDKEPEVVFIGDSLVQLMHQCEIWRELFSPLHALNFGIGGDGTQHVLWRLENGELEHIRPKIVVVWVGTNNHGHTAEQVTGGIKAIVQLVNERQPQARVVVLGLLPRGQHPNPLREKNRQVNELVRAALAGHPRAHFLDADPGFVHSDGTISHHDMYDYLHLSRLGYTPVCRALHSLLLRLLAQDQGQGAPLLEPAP
VIM-2 inh: inhibitors of Pseudomonas aeruginosa VIM-2 metallo-beta-lactamase | purified VIM-2, nitrocefin hydrolysis, epi-absorbance fluorescence | inhibition, % at 5.6 µM | hit rate 0.89% among 290,000;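 active = inhibition above the mean of all tested compounds plus 3 SD, cutoff set per screening run, cut at about 7.5% in these data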;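 note: red hydrolysis product quenches plate fluorescence so inhibitors raise well fluorescence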
PAFAH1B2 inh: inhibitors of human PAFAH1B2; P68402; recombinant PAFAH1B2, FP-rhodamine activity probe, fluorescence polarization; inhibition, % at 3.39 µM; hit rate 1.2% among 340,000; AID 492953;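 active = inhibition above the mean of all tested compounds plus 3 SD, cut at about 24% in these data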
Target sequence (P68402 whole entry, looked up): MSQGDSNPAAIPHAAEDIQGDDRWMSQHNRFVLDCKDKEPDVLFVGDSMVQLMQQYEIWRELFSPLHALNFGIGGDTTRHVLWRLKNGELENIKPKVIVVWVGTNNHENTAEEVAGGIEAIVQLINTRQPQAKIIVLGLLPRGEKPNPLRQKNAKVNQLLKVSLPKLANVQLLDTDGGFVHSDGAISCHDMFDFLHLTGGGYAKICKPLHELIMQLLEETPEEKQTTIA
PAFAH2 confirm: confirmation of human PAFAH2 inhibitors; shares compounds with PAFAH2 FP inh; inhibition, % at 3.39 µM; recombinant PAFAH2, FP-rhodamine activity probe, fluorescence polarization; hit rate 65% among 2,300;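 active = mean inhibition over three repeats above a set limit taken from the earlier primary screen, cut at about 30% in these data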;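 note: inhibitor blocks binding of rhodamine activity probe so polarization falls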
Numbers stand for hits; n = inactive; x = no result given. Rows were chosen to be rich in hits. Some 3.6% of all compounds tested hit in one or more screens of this group.

SMILES | PAFAH2 FP inh | IMP-1 inh | pPAFAH inh | PAFAH1B3 FP inh | VIM-2 inh | PAFAH1B2 inh | PAFAH2 confirm
c1ccc(NC2=NCCN2CCC2CCCC2)cc1 | n | n | n | n | n | n | x
COc1ccc(/C=C/C(=O)OCC(=O)Nc2ccc(C)cc2)cc1S(=O)(=O)N1CCOCC1 | 71 | n | n | n | n | n | 73
Nc1ccc(C(=O)OCC(=O)Nc2ccc3c(c2)OCO3)cc1[N+](=O)[O-] | 65 | n | n | n | n | n | 49
O=C(COC(=O)c1cccnc1Cl)Nc1ccc2c(c1)OCCO2 | 36 | n | n | n | n | n | 30
COc1ccc(CCNC(=O)C(C)n2nc(C)c3c(C)n(-c4ccc(C)cc4)nc3c2=O)c(OC)c1 (configuration not stated) | n | n | n | n | n | n | x
O=C1CCCN1C(=O)CSc1nnnn1-c1ccccc1 | 37 | x | n | n | x | n | 31
CC1CC1C(=O)OCC(=O)Nc1cccc(Br)c1 (configuration not stated) | 88 | x | x | n | x | n | 85
Cc1cc(NC(=O)COC(=O)C2CC2)ccc1Br | 77 | x | n | n | x | n | 74
Cc1ccc(NC(=O)COC(=O)c2ccc3c(c2)OCCO3)cc1 | 86 | x | n | n | x | n | 85
COc1ccc(S(=O)(=O)N(C)Cc2ccc3c(c2)OCCO3)cc1 | n | x | n | n | x | n | x
CCOc1ccc(S(=O)(=O)/N=C(/Nc2ccc(C(C)=O)cc2)c2ccccc2)cc1 | 57 | x | n | n | x | n | 41
O=C(Nc1ccc(-c2cnco2)cc1)c1ccccc1 | n | n | n | n | n | n | x
O=C(COc1ccc(Cl)cc1)OCC(=O)N1CCCC1 | 37 | n | n | n | n | n | n
COc1cc(/C=C/C(C)=NNc2ccccc2)ccc1O | n | x | x | n | x | n | x
O=C(O)C1OC1(c1ccccc1Cl)c1ccccc1Cl (configuration not stated) | n | x | x | n | x | n | x
COc1ccc2[nH]c3c(c2c1)CCN1C(=O)C(CC(=O)NCC24CC5CC(CC(C5)C2)C4)C[C@H](C(=O)N(C(C)C)C(C)C)[C@@]31C (some centres not stated) | n | x | n | n | x | n | x
Cc1c(OCC(=O)NCc2ccccn2)ccc2c(-c3ccccc3)cc(=O)oc12 | n | n | n | n | n | n | x
O=C(Nc1ccccc1C(=O)O)c1cc(S(=O)(=O)N2CCCCCC2)ccc1Cl | n | n | n | n | n | n | x
CC(C)(C)NC(=O)COC(=O)/C=C/c1ccc(F)cc1 | 65 | n | n | n | n | n | 47
CN1C2CCC1CC(NC(=O)c1cccc(C(F)(F)F)c1)C2 (configuration not stated) | 32 | n | n | n | n | n | n
O=C(Nc1ccc([N+](=O)[O-])cc1)Nn1cnnc1 | n | n | n | n | n | n | x
COc1ccc(C(=O)CSc2nc(C)cc(=O)[nH]2)cc1C | n | n | n | n | n | n | x
COc1ccc(C)cc1NC(=O)c1ccc(NS(=O)(=O)c2c(C)noc2C)cc1 | n | n | n | n | n | n | x
O=c1oc2ccc(Br)cc2cc1S(=O)(=O)c1ccc(F)cc1 | 80 | n | n | n | n | n | 63
Cc1cccc(C(=O)O/N=C(\N)Cc2ccc([N+](=O)[O-])cc2)c1 | 37.3 | n | n | n | n | n | n
SMILES | PAFAH2 FP inh | IMP-1 inh | pPAFAH inh | PAFAH1B3 FP inh | VIM-2 inh | PAFAH1B2 inh | PAFAH2 confirm
N/C(Cc1ccc([N+](=O)[O-])cc1)=N\OC(=O)c1ccc2ccccc2c1 | 61.9 | n | n | n | n | n | 53.7
O=C(COC(=O)c1ccc(O)cc1)NC1CCCC1 | 77 | n | n | n | n | n | 73
Cc1ccc(-c2ccc(/C=N/NC(N)=S)o2)cc1 | n | n | n | n | n | n | x
COc1ccc(OC)c(/C=C/C(=O)OCC(=O)NC2CCCCCCC2)c1 | 90 | x | n | n | x | n | 86
COc1ccc(S(=O)(=O)N(C)C)cc1NCC(=O)Nc1ccc(Br)c(C)c1 | n | n | n | n | n | n | x
CN(CCNC(=O)c1c[nH]c2c1ccc1ccccc12)CCNC(=O)c1c[nH]c2c1ccc1ccccc12 | n | x | x | n | x | n | x
COCC(=O)N1CCC(Oc2ccc(C(=O)N3C[C@@H]4CCC[C@H]3C4)cc2)CC1 | n | n | x | n | n | n | x
O=C(NC1CCCN(C2Cc3ccccc3C2)C1)c1ccc(F)cc1Cl (configuration not stated) | 42 | n | n | n | n | n | n
O=C(NCCC1CCCCN1S(=O)(=O)c1ccccc1)C(=O)NCc1ccccc1 (configuration not stated) | n | x | n | n | x | n | x
CC1(C)CCCN(C(=O)c2coc(=O)c(Br)c2)C1 | 47.5 | n | x | n | n | n | n
Cc1cccc(C(=O)O/N=C(\N)Cc2cccc3ccccc23)c1 | 75.3 | n | n | n | n | n | 73.7
CC(C)Cc1csc(NC(=O)c2ccc(F)cc2)c1C(=O)O | 37 | n | n | n | n | n | n
O=C(COC(=O)c1c(F)cccc1Cl)NC1CCCC1 | 37.1 | n | n | n | n | n | n
O=C(COC(=O)c1c(Cl)cccc1Cl)NCC1CCCO1 (configuration not stated) | n | n | n | n | n | n | x
CC1(C)CC(=O)C/C(=N/NC(=O)COc2ccc3ccccc3c2Br)C1 | 30 | n | n | n | n | n | n
CC(C(=O)N1c2ccccc2CC1C)N1CCN(S(=O)(=O)c2ccccc2F)CC1 (configuration not stated) | n | x | n | n | x | n | x
CSc1ncccc1C(=O)OCC(=O)Nc1cccc(S(=O)(=O)N2CCOCC2)c1 | n | x | n | n | x | n | x
Cc1ccc(NC(=O)CCC(=O)N2CCN(S(=O)(=O)c3ccc(C)cc3)CC2)cc1 | n | x | n | n | x | n | x
Cc1nc(SC(C)C(=O)c2c(N)n(C)c(=O)n(C)c2=O)c2c(C)c(C)sc2n1 (configuration not stated) | n | x | n | n | x | n | x
COc1ccc(S(=O)(=O)NCc2ccc3c(c2)cc(C)n3C)cc1 | n | n | n | n | n | n | x
CCOc1ncccc1C(=O)OCC(=O)Nc1cc(S(=O)(=O)N2CCCCC2)ccc1Cl | 68 | x | x | n | x | n | 55
CCCCCCN(C(=O)CCCN1C(=O)NC(c2ccc([N+](=O)[O-])cc2)C(C(=O)OCc2ccccc2)=C1C)C(C)C(=O)NCCCC (configuration not stated) | n | x | n | n | x | n | x
O=C(O/N=C/C1=C(Cl)c2ccccc2CC1)c1ccc(F)cc1 | 34.5 | n | n | n | n | n | 39.8
CCOc1cc(C(=O)OCC(=O)Nc2ccc(F)cc2Cl)ccc1OCC(=O)N1CCOCC1 | 76 | x | x | n | x | n | 71
Cn1ccc(C(=O)OCC(=O)c2ccccc2)n1 | n | n | n | n | n | n | x
O=C(Nc1ccncc1)c1ccc(Cl)c(S(=O)(=O)N2CCCC2)c1 | n | x | n | n | x | n | x
CC(=NNC(=O)c1ccncc1)c1ccccc1O | n | x | x | n | x | n | x
